≈ marks a conversion by molar mass, not a printed value.
Assays:
[1] = Solubility at pH 5.0; assay type: physicochemical; details: buffer
[2] = Metabolic stability in rat liver S9 fraction assessed as compound remaining after 60 mins; assay type: ADME, subcellular; details: read-out: Activity
[3] = molecular target: Voltage-gated inwardly rectifying potassium channel KCNH2 (Homo sapiens, UniProt Q12809)
[4] = Oral bioavailability in rat; assay type: ADME, organism-based; details: in vivo
[5] = molecular target: Cytochrome P450 3A4 (Homo sapiens, UniProt P08684)
[6] = Clearance in rat; assay type: ADME, organism-based; details: in vivo
[7] = AUC in rat at 2 mg/kg, po; assay type: ADME, organism-based; design: dose 2 mg/kg, route oral; details: plasma
[8] = Plasma concentration in cynomolgus monkey at 10 mg/kg, po after 2 hrs; assay type: ADME, organism-based, Macaca fascicularis; design: dose 10 mg/kg, route oral
In short: (§1)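 Cynomolgus monkeys were given single oral doses of 0.4, 2 or 10 mg/kg in 1% methylcellulose plus 1% Tween 80 in sterile water, with 3 animals per dose group and a vehicle group of 4. Plasma and mesenteric fat were collected 2 h post-dose. Compound level in each matrix was measured by LC/MS/MS.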

[9] = Plasma concentration in cynomolgus monkey at 2 mg/kg, po after 2 hrs; assay type: ADME, organism-based, Macaca fascicularis; design: dose 2 mg/kg, route oral; in short: as §1
[10] = Drug level in mesenteric fat tissue of cynomolgus monkey at 2 mg/kg, po after 2 hrs; assay type: ADME, organism-based, Macaca fascicularis, Adipose tissue; design: dose 2 mg/kg, route oral; details: read-out: Drug uptake; in short: as §1
[11] = Drug level in mesenteric fat tissue of cynomolgus monkey at 10 mg/kg, po after 2 hrs; assay type: ADME, organism-based, Macaca fascicularis, Adipose tissue; design: dose 10 mg/kg, route oral; details: read-out: Drug uptake; in short: as §1
[12] = Plasma concentration in cynomolgus monkey at 0.4 mg/kg, po after 2 hrs; assay type: ADME, organism-based, Macaca fascicularis; design: dose 0.4 mg/kg, route oral; in short: as §1
[13] = Drug level in mesenteric fat tissue of cynomolgus monkey at 0.4 mg/kg, po after 2 hrs; assay type: ADME, organism-based, Macaca fascicularis, Adipose tissue; design: dose 0.4 mg/kg, route oral; details: read-out: Drug uptake; in short: as §1

Sequence of Voltage-gated inwardly rectifying potassium channel KCNH2 (Q12809 whole entry): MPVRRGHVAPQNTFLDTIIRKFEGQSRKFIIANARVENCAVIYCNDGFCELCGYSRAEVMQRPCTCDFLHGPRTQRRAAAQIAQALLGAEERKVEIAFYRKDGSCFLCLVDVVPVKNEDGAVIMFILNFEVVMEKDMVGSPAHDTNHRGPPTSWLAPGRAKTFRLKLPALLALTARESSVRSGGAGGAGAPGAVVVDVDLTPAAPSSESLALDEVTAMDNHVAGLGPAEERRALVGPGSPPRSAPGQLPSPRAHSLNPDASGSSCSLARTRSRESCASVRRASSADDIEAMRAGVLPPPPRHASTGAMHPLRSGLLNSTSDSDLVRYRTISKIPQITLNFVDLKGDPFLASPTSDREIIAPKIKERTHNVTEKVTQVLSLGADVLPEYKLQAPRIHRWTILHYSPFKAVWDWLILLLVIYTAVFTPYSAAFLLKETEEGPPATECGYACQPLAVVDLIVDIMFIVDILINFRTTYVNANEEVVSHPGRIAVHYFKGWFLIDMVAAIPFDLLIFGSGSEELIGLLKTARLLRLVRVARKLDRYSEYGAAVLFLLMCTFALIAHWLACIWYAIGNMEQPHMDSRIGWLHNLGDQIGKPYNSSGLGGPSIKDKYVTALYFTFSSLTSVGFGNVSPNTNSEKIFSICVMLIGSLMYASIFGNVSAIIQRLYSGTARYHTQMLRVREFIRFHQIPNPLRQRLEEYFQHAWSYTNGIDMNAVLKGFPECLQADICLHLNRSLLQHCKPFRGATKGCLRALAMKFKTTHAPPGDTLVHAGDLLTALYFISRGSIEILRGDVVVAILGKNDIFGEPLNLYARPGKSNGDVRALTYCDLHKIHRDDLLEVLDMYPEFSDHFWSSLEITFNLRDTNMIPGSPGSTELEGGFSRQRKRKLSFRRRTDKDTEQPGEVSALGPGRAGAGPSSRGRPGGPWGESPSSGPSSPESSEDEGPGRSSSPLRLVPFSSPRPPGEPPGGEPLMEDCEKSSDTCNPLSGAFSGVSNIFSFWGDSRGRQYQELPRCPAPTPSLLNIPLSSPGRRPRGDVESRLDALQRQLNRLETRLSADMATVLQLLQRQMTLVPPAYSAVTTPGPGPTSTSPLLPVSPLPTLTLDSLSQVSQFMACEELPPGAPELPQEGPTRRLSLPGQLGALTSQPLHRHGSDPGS
Sequence of Cytochrome P450 3A4 (P08684 whole entry): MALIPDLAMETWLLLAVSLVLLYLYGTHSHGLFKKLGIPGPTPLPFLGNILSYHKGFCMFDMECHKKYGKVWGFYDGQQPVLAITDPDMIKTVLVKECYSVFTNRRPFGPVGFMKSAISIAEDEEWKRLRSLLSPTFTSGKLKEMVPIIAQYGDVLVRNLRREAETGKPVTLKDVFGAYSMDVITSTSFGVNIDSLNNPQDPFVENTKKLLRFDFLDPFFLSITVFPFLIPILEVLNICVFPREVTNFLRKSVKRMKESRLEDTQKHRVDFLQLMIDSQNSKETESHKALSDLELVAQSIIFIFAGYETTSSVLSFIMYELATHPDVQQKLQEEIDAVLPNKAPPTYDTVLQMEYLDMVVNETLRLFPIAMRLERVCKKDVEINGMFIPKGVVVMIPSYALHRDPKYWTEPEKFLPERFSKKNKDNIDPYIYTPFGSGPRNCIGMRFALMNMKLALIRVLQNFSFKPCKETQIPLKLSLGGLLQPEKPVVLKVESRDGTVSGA

Row | SMILES | solubility [1] [mg/mL] | remaining at 1 h [2] [%] | also measured
1 | C[C@@H]1CN(CC(F)(F)c2ccncc2)CCN1S(=O)(=O)c1ccc(C(C)(O)C(F)(F)F)cc1 (stereo not given in full) |  | 40 | 
2 | C[C@@H]1CN(CC2(c3ccncc3)CC2)CCN1S(=O)(=O)c1ccc(C(C)(O)C(F)(F)F)cc1 (stereo not given in full) |  | 80 | IC50 [3]: 0.44 µM; bioavailability [4]: 60%; IC50 [5]: 1.7 µM; clearance [6]: 2.1 L/h/kg
3 | CC(C)(C)c1ccc(S(=O)(=O)N2CCN(c3ccc([N+](=O)[O-])cc3)CC2)cc1 | 0.0005 (≈ 1.24 µM) |  | AUC [7]: 0.0298 µg·h/mL
4 | C[C@@H]1CN(CC2(c3cccnc3)CCCC2)CCN1S(=O)(=O)c1ccc(C(C)(O)C(F)(F)F)cc1 (stereo not given in full) |  | 60 | 
5 | C[C@@H]1CN(CC2(C(N)=O)CC2)CCN1S(=O)(=O)c1ccc([C@](C)(O)C(F)(F)F)cc1 |  |  | concentration at 2 h [8]: 0.503 µM; concentration at 2 h [9]: 0.349 µM; concentration at 2 h [10]: 2.78 µM; concentration at 2 h [11]: 40.7 µM; concentration at 2 h [12]: 0.029 µM; concentration at 2 h [13]: 0.105 µM; AUC [7]: 0.638 µg·h/mL
6 | C[C@@H]1CN(CCc2cccnc2)CCN1S(=O)(=O)c1ccc(C(C)(O)C(F)(F)F)cc1 (stereo not given in full) |  | 67 | 
7 | C[C@@H]1CN(CCc2ccccn2)CCN1S(=O)(=O)c1ccc(C(C)(O)C(F)(F)F)cc1 (stereo not given in full) |  | 28 | 
8 | C[C@@H]1CN(CC2(c3ccncc3)CCCC2)CCN1S(=O)(=O)c1ccc(C(C)(O)C(F)(F)F)cc1 (stereo not given in full) |  | 43 | 
9 | CC(c1ccncc1)N1CCN(S(=O)(=O)c2ccc(C(C)(C)C)cc2)[C@H](C)C1 (stereo not given in full) | 0.0208 (≈ 51.8 µM) |  | 

Now from value to compound, other results behind:

Row | solubility [1] [mg/mL] | remaining at 1 h [2] [%] | SMILES | also measured
10 | 0.001 (≈ 2.29 µM) |  | C[C@@H]1CN(Cc2ccnc3ccccc23)CCN1S(=O)(=O)c1ccc(C(C)(C)C)cc1 | 
11 | 0.0181 (≈ 46.7 µM) |  | C[C@@H]1CN(Cc2ccncc2)CCN1S(=O)(=O)c1ccc(C(C)(C)C)cc1 | 
12 |  | 46 | C[C@@H]1CN(CC(F)(F)c2cccnc2)CCN1S(=O)(=O)c1ccc(C(C)(O)C(F)(F)F)cc1 (stereo not given in full) | 
13 | 0.0018 (≈ 4.31 µM) |  | C[C@@H]1CN(c2ccc([N+](=O)[O-])cc2)CCN1S(=O)(=O)c1ccc(C(C)(C)C)cc1 | 
14 |  | 50 | C[C@@H]1CN(CC2(c3cccnc3)CC2)CCN1S(=O)(=O)c1ccc(C(C)(O)C(F)(F)F)cc1 (stereo not given in full) | 
15 | 0.0218 (≈ 54.3 µM) |  | C[C@@H]1CN(CCc2ccncc2)CCN1S(=O)(=O)c1ccc(C(C)(C)C)cc1 | 
16 |  | 59 | C[C@@H]1CN(CCc2ccncc2)CCN1S(=O)(=O)c1ccc(C(C)(O)C(F)(F)F)cc1 (stereo not given in full) | 
17 |  | 61 | C[C@@H]1CN(CC2(c3cccnc3)CCC2)CCN1S(=O)(=O)c1ccc(C(C)(O)C(F)(F)F)cc1 (stereo not given in full) | 
18 | 0.039 (≈ 93.8 µM) |  | C[C@@H]1CN(CCCc2ccncc2)CCN1S(=O)(=O)c1ccc(C(C)(C)C)cc1 | 
19 |  | 54 | C[C@@H]1CN(CC2(c3ccncc3)CCC2)CCN1S(=O)(=O)c1ccc(C(C)(O)C(F)(F)F)cc1 (stereo not given in full) | 

From ChEMBL document CHEMBL1152875, “Synthesis and optimization of arylsulfonylpiperazines as a novel class of inhibitors of 11 beta-hydroxysteroid dehydrogenase type 1 (11 beta-HSD1)” (Bioorg Med Chem Lett, 2009)
